Common to all, as to assay type: functional, cell-based
Assay [1] relates to HEp-2. Put plainly: Cytotoxicity of compound against growth of human Hep2 cell line. The method, boiled down:
(§1)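 MTT dye-conversion assay. Cells kept in monolayer at 37 °C in humidified 5% CO2, trypsinized, seeded at 5 × 10³ cells/well and grown 24 h. Then treated 96 h with exponentially increasing drug concentrations in 10% FBS; compound stocks in DMSO. MTT (5 mg/mL in PBS) added for 3 h at 37 °C. Medium replaced with DMSO and OD read at 570 nm.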

In assay [2] the test system is BXPC-3. Nature of the assay: Inhibitory concentration of compound against growth of human BxPC3 cell line. The method, boiled down:
as §1

The test system of assay [3] is HEp-2. Nature of the assay: Inhibitory concentration of compound against growth of human Hep2 cell line. The method, boiled down:
as §1

For assay [4], the system named is MIA PaCa-2. Nature of the assay: Inhibitory concentration of compound against growth of human Mia-Paca cell line. The gist of the method:
as §1

The next assay concerns A-431. Nature of the assay: Inhibitory concentration of compound against growth of human A431 cell line; Resistant. The method, boiled down:
as §1

The subject of assay [5] is BXPC-3. Put plainly: Inhibitory concentration of compound against growth of human BxPC3 cell line; Resistant. The method, boiled down: as §1
For the next assay, the system named is HN006 cell line. Nature of the assay: Inhibitory concentration of compound against growth of human HN006 cell line; Resistant. The gist of the method:
as §1

Assay [6] concerns HEp-2. Nature of the assay: Inhibitory concentration of compound against growth of human Hep2 cell line; Resistant. The gist of the method: as §1
The next assay deals with HuCCT-1. Put plainly: Inhibitory concentration of compound against growth of human HuCCT-1 cell line; Resistant. The method, boiled down:
as §1

For assay [7], the system named is MIA PaCa-2. Put plainly: Inhibitory concentration of compound against growth of human MIA PaCa cell line; Resistant. The method, boiled down: as §1
The test system of a further assay is PANC-1. Nature of the assay: Inhibitory concentration of compound against growth of human Panc-1 cell line; Resistant. The method, boiled down:
as §1

Another assay concerns SNU-308. Put plainly: Inhibitory concentration of compound against growth of human SNU-308 cell line; Resistant. The method, boiled down:
as §1

One may read the IC50 as the concentration at which inhibition is half-maximal. A higher IC50 goes with a need for much substance. Molecule `Cc1cc(NC(=O)N(C)C(=O)c2ccccc2N)ccc1Oc1ncc(Br)cn1` yielded an IC50 in the assay on HEp-2 [1] of 5 µM.

Consider `CNc1ccccc1C(=O)NC(=O)Nc1ccc(Oc2ncc(Br)cn2)c(C)c1`, for which the IC50 in the assay with BXPC-3 [2], in the assay with HEp-2 [3] and with MIA PaCa-2 [4] was 1 µM throughout.

In the case of `CNc1ccccc1C(=O)N(C)C(=O)Nc1ccc(Oc2ncc(Br)cn2)c(C)c1`, the Activity entry in the assay on A-431, in the assay on BXPC-3 [5], in the assay with HN006 cell line, with HEp-2 [6], in the assay with HuCCT-1 and with MIA PaCa-2 [7] was “Resistant” throughout. In addition, the Activity result in the assay on PANC-1 and in the assay with SNU-308 was “Resistant” throughout.

As for `Cc1cc(NC(=O)N(C)C(=O)c2ccccc2NC(=O)N(C)C(=O)c2ccccc2N)ccc1Oc1ncc(Br)cn1`, in the assay with HEp-2 [1], half-maximal inhibition (IC50) required 5 µM.
